The source made the active and inactive calls. No cut-off for these calls is given here.
Experiments:
[1] = Drug uptake in CD1 mouse plasma at 2 umol, ip after 6 hrs by HPLC/MS; type: ADME, organism-based; conditions: read-out: Drug uptake
Outline: (§1)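 Female CD-1 mice dosed i.p. with 2 µmol compound in DMSO–cremophor–PBS (1:1:8). Sacrificed 6 hours later; liver, lung, whole blood and plasma collected for compound levels (tissue µmol/kg, blood/plasma µM).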

[2] = Drug level in CD1 mouse whole blood at 2 umol, ip after 6 hrs by HPLC/MS; type: ADME, organism-based; conditions: read-out: Drug uptake; outline: as §1
Lung = assay: Drug level in CD1 mouse lung at 2 umol, ip after 6 hrs by HPLC/MS; type: ADME, organism-based; conditions: in vivo; outline: as §1
RAW264.7 = assay: Antiinflammatory activity against IFN-gamma-stimulated mouse RAW264.7 cells assessed as nitrite accumulation after 24 hrs by Griess reagent method; type: functional, cell-based; conditions: RAW264.7, 24 h
Outline: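 RAW 264.7 cells co-treated with graded compound concentrations and interferon-γ (10 ng/mL) for 24 hours; nitric oxide in supernatants measured by Griess reaction. IC50 averaged over three experiments.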

[3] = molecular target: T1, Heme oxygenase 1 (Mus musculus) (UniProt P14901); assay: Induction of HO1 in mouse RAW264.7 cells at 100 nM after 6 hrs by SDS-PAGE; type: cell-based
T1 sequence (whole entry): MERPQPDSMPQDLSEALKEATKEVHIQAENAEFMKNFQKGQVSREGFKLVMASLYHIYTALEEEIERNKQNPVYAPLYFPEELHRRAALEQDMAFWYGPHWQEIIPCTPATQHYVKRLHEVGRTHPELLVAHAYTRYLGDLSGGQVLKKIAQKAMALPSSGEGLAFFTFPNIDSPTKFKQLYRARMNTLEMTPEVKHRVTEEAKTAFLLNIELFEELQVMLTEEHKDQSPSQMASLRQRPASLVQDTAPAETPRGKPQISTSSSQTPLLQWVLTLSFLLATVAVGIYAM
Outline: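 RAW 264.7 cells exposed to compounds at 100 nM for 6 hours. Total cell lysates resolved by SDS-PAGE, immunoblotted with HO-1 antibody, ECL detection.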

[4] = Stability assessed as compound remaining after 24 hrs in presence of in 10% fetal bovine serum; type: ADME; conditions: cattle
Outline: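 Compound incubated in RAW 264.7 cell growth medium (RPMI with 10% fetal bovine serum) at 37 °C. Percentage of material remaining followed over time up to 24 h.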

Liver = assay: Drug level in CD1 mouse liver at 2 umol, ip after 6 hrs by HPLC/MS; type: ADME, organism-based; conditions: in vivo; outline: as §1
Mus musculus = assay: Induction of HO1 in CD1 mouse liver at 2 umol, ip after 6 hrs by SDS-PAGE; type: functional, organism-based
Outline: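 CD-1 mice, 4 per group, given a single 2 µmol i.p. injection. Livers harvested after 6 h and homogenized. Lysates separated by SDS-PAGE, probed with HO-1 antibodies and developed by ECL.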

SMILES: CC1(C)CC[C@]2(C(=O)OC(=O)[C@]34CCC(C)(C)C[C@H]3[C@H]3C(=O)C=C5[C@@]6(C)C=C(C#N)C(=O)C(C)(C)[C@@H]6CC[C@@]5(C)[C@]3(C)CC4)CC[C@]3(C)[C@H](C(=O)C=C4[C@@]5(C)C=C(C#N)C(=O)C(C)(C)[C@@H]5CC[C@]43C)[C@@H]2C1
- concentration at 6 h [1]: 43 µM
- concentration at 6 h [2]: 52 µM
- Drug uptake (Lung): 0.031 µmol/kg
- IC50 (RAW264.7): 14.7 nM
- Activity [3]: Active
- Activity [4]: Active
- Drug uptake (Liver): 0.045 µmol/kg
- Activity (Mus musculus): Active

SMILES: C=C(C)[C@@H]1CC[C@]2(C(=O)O)CC[C@]3(C)[C@H](CC[C@@H]4[C@@]5(C)C=C(C#N)C(=O)C(C)(C)[C@@H]5CC[C@]43C)[C@@H]12
- Activity [3]: Active

SMILES: CC1(C)CC[C@]2(C(=O)O)CC[C@]3(C)[C@H](C(=O)C=C4[C@@]5(C)C=C(C#N)C(=O)C(C)(C)[C@@H]5CC[C@]43C)[C@@H]2C1 [BARDOXOLONE]
- concentration at 6 h [1]: 2 µM
- concentration at 6 h [2]: 19 µM
- Drug uptake (Lung): 0.018 µmol/kg
- IC50 (RAW264.7): 28.3 nM
- Activity [3]: Active
- Drug uptake (Liver): 0.041 µmol/kg

SMILES: C=C(C)[C@@H]1CC[C@]2(C(=O)OC(=O)[C@]34CC[C@@H](C(=C)C)[C@@H]3[C@H]3CC[C@@H]5[C@@]6(C)C=C(C#N)C(=O)C(C)(C)[C@@H]6CC[C@@]5(C)[C@]3(C)CC4)CC[C@]3(C)[C@H](CC[C@@H]4[C@@]5(C)C=C(C#N)C(=O)C(C)(C)[C@@H]5CC[C@]43C)[C@@H]12 [LUPANE ANHYDRIDE]
- IC50 (RAW264.7): > 10000 nM
- Activity [3]: inactive

— ChEMBL document CHEMBL1156279, “2-Cyano-3,10-dioxooleana-1,9(11)-dien-28-oic acid anhydride. A novel and highly potent anti-inflammatory and cytoprotective agent” (Bioorg Med Chem Lett, 2010)
